Only some compounds are listed: those with a hit (about 2.3% of all), similar ones and a draw of the others.
CHT PAM: CHT positive allosteric modulators, primary screen, cell-based, membrane potential dye, choline EC20 | High affinity choline transporter 1 (Homo sapiens), Q9GZV3 | CHT-expressing cells; active compounds read high; LV-AA mutant CHT in HEK293 cells | B-score at 10 µM | 310,000 tested, 0.49% active | AID 488977, 2010;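 active = initial fluorescence not abnormally high and integrated response B-score, plate-corrected, over 3 SD above library mean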
pCIP destab: p/CIP-EGFP fusion destabilizers, primary screen, fluorescence, F442A cells; Q05BA5; 16 h; decrease of EGFP signal, % at 10 µM; 290,000 tested, 0.01% active; AID 1984, 2009;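 active = EGFP signal decrease of at least 30% at 10 µM or well 3 SD below plate mean, unless failing retest; inactive = the rest, including hits failing retest or dose response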
CHT block: inhibitors of human choline transporter CHT | AID 488975, 2010 | CHT-expressing cells, membrane potential dye, choline response; active compounds read low | 310,000 tested, 0.86% active | B-score at 10 µM;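 active = B-score over 3 SD under the library average, and starting fluorescence ratio not unusually high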;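 note: choline stimulus applied at its EC90 after an EC20 pre-addition; B-score computed on integrated fluorescence ratio after choline addition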
T cell modulator: modulators of CD8 T cell-vesicle binding, primary screen, mouse 2C CD8+ T cells, flow cytometry. 2C CD8+ T cell-vesicle binding; active compounds read low. response (vesicle binding), % at 7 µM. 330,000 tested, 0.068% active;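 active = response, share of CD8 T cells binding vesicles, and their 90th percentile fluorescence all below set limits, cut at about 80% in these data, passing the limit was not always enough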;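 note: values below 100% mean blocked vesicle binding to the CD8+ T cells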
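Material: murine 2C transgenic CD8+ T lymphocytes / Also added: QL9-peptide-loaded Drosophila micro-vesicles bearing Ld, ICAM-1 and B7-1 / Schedule: binding step 1.5 h, 37 °C, antibody labelling 20 min, ice / Signal: flow cytometry, PE anti-B7-1 (FL2) versus Alexa647 anti-CD8 (FL8), PFA-fixed / Evaluation: percent CD8+ FL2 mean versus row control / Benchmarks: naked versus QL9-loaded vesicles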
GPR7 antag: GPR7 receptor antagonists, primary screen, cell-based, fluorescence, single concentration; GPR7-expressing cells, fluorescence antagonist assay; inhibition, % at 4.4 µM; AID 1861, 2009; 290,000 tested, 1.1% active; Neuropeptides B/W receptor type 1 (Homo sapiens), P48145; in the data active = inhibition above about 16%, passing the limit was not always enough;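 note: cells stimulated with the agonist NPW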
Pemphigus Ab inh: inhibitors of pemphigus antibody binding to DSG3, primary screen, biochemical, bead-based, flow cytometry, scFv-GFP; DSG3-coupled beads, scFv-anti-DSG3-GFP binding; active compounds read low; binding (percent of control), % at 10 µM; 310,000 tested, 0.48% active; AID 588358, 2011;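 active = binding more than 3 SD below its plate's average and above zero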;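 note: hits lower antibody fragment binding to DSG3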
Target sequence (P32926 whole entry, looked up, the tested form may be a part): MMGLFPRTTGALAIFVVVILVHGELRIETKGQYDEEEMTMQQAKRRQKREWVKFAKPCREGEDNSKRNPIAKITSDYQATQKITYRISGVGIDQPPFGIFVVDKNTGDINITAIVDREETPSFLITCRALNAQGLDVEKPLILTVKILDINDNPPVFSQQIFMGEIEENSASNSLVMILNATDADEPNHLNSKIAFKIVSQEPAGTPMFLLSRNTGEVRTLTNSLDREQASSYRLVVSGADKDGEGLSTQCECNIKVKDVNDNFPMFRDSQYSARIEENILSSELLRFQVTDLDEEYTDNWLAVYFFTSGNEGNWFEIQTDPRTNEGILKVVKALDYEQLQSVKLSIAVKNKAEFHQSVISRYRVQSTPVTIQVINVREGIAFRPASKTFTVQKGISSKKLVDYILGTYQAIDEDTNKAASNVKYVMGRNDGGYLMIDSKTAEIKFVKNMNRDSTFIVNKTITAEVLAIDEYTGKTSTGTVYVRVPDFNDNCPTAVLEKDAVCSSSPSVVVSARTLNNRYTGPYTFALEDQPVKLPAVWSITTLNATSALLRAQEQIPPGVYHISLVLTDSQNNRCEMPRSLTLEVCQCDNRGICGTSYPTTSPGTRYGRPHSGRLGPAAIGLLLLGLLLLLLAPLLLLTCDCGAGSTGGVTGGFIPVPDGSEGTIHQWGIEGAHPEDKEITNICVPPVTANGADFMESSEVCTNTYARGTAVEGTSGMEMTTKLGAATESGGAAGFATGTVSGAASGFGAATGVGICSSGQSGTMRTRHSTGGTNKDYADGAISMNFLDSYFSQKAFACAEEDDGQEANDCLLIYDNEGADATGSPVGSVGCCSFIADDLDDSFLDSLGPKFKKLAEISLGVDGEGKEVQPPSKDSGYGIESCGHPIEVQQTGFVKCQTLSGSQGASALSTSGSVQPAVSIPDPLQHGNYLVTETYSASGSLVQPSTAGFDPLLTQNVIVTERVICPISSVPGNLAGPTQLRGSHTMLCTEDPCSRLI
CHT block conf: CHT inhibitors, confirmation, cell-based, membrane potential dye, duplicate. CHT-expressing cells, choline membrane potential dye; LV-to-AA substituted CHT, HEK293 cells. CHT activity remaining % of control (active compounds read low), % at 10 µM. 2,400 tested, 70% active. shares compounds with CHT block. AID 493221, 2011;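 active = choline transporter activity left, mean of duplicates at 10 µM, below buffer-only control mean minus 3 SD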;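 note: depolarization triggered by choline at its EC90 following an EC20 pre-addition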
HEK293 MPD ctr: membrane potential effects in parental HEK293, counter-screen for CHT inhibitor project, cell-based, membrane potential dye; shares compounds with CHT block; choline response; active = decrease or increase beyond buffer ±3SD; membrane potential ratio readout (active if shifted either direction beyond buffer ±3SD; no single direction) at 10 µM; 2,400 tested, 4% active;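 note: parental cells lack the transporter so any hit is non-specific; ratio is peak minus trough fluorescence over baseline after EC90 choline challenge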
Of the large screens only hits and unclear results are named; the others gave an inactive call (follow-up assays come after a bar, where shown).

COC(=O)c1ccc(Cn2c(CN3CCOCC3)nc3ccccc3c2=O)o1	CHT block -5.2 (no result: Pemphigus Ab inh) | CHT block conf inactive | HEK293 MPD ctr inactive
Cc1cccc(NC(=O)CN(C)S(=O)(=O)c2ccc(-c3ccc(=O)[nH]n3)s2)c1C	CHT block -6.35, Pemphigus Ab inh inconclusive | CHT block conf inactive | HEK293 MPD ctr inactive
Cc1ccc(Cn2c(SCCN3CCOCC3)nc3c2c(=O)n(C)c(=O)n3C)cc1	none
Nn1c(-c2ccccc2)nc2cc(Cl)ccc2c1=O	CHT block -7.24 | CHT block conf inactive | HEK293 MPD ctr inactive
CCN(CC)CCNC(=O)c1ccc(N2CCCCC2)c(NS(=O)(=O)c2ccc(C)cc2)c1	CHT block -5.59 | CHT block conf 48.6% | HEK293 MPD ctr 4.03
CCCn1c(=N)c(C(=O)NC2CCCC2)cc2c(=O)n3cccc(C)c3nc21	none
CCCc1cc(NCCN(C)C)n2c(nc3ccccc32)c1C#N	CHT block -6.1 | CHT block conf 51% | HEK293 MPD ctr inactive
CCc1cc([N+](=O)[O-])cc(CC)c1N	CHT block -5.9 | CHT block conf 40% | HEK293 MPD ctr inactive
CN(C)C(CNC(=O)CSc1nc2sc3c(c2c(=O)n1C)CCCC3)c1ccccc1 (centres undefined)	none (no result: CHT PAM, pCIP destab, CHT block, GPR7 antag, Pemphigus Ab inh)
CC(c1ccccc1)n1ccnc1CO (centres undefined)	none (no result: CHT PAM, pCIP destab, CHT block, T cell modulator, GPR7 antag)
O=C(O)c1cnn(-c2nc(-c3ccc(Br)cc3)cs2)c1C(F)(F)F	CHT block -8.9 | CHT block conf inactive | HEK293 MPD ctr inactive
CN(Cc1ccccc1)C(=O)c1cc2ccccc2o1	none
Cc1ccccc1NC(=O)c1ccc(C)c(S(=O)(=O)NCc2cccnc2)c1	CHT block -7.2 | CHT block conf 27% | HEK293 MPD ctr inactive
CN[C@H]1C[C@H]2c3[nH]c4ccccc4c3CCN2C(=O)[C@H]1[C@H](C)O	none (no result: CHT PAM, pCIP destab, CHT block, T cell modulator, GPR7 antag)
N#Cc1nc(Cc2cccc3ccccc23)oc1NCCCN1CCOCC1	CHT block -5.7 | CHT block conf 69% | HEK293 MPD ctr inactive
CC(C)CN1CCC(Oc2cccc(C(=O)NCCc3ccccc3)c2)CC1	CHT block -11.8 | CHT block conf 21.0% | HEK293 MPD ctr inactive
Cc1ccc(S(=O)(=O)NCCC(=O)NC(C)CCc2ccccc2)cc1 (centres undefined)	CHT block -5.1 (no result: pCIP destab, GPR7 antag) | CHT block conf 50% | HEK293 MPD ctr inactive
COc1cccc(CN(C)C(=O)c2cc(COc3c(F)cccc3F)on2)c1	none
COCOCCn1cc(CN2CCS(=O)(=O)N(Cc3ccc(-c4ccc(OC)cc4)cc3)C(C)C2=O)nn1 (centres undefined)	none (no result: CHT PAM, pCIP destab, CHT block, T cell modulator, GPR7 antag)
Cc1cc(OCC(=O)OC(C)C(=O)NC2CC2)c(C(C)C)cc1Cl (centres undefined)	none (no result: CHT PAM, pCIP destab, CHT block, T cell modulator, GPR7 antag)
COc1ccccc1NS(=O)(=O)c1c(C(=O)N2CCCC2)c(C)n(C)c1C	none
CCCc1cc(NCC2CCCO2)n2c(nc3ccccc32)c1C#N (centres undefined)	CHT block -6.9 (no result: Pemphigus Ab inh) | CHT block conf 43% | HEK293 MPD ctr inactive
CCOC(=O)C1CCCN(C(=O)c2csc(-c3ccc4c(c3)CCO4)n2)C1 (centres undefined)	CHT block -7.2 | CHT block conf 57% | HEK293 MPD ctr inactive
Nc1nonc1C(=O)N/N=C/c1cc2c(cc1[N+](=O)[O-])OCO2	none

Source: PubChem BioAssay (several laboratories)
